Consider seven compounds from ChEMBL document CHEMBL1124026, “Nitrosoimidazoles: highly bactericidal analogues of 5-nitroimidazole drugs” (J Med Chem, 1988).

The term half-life denotes the time in which the quantity being followed falls by half. Read a low half-life as fast loss. One may read the MIC as the lowest concentration found to suppress growth.

A short description of series [1]: Half-life measured on Bacteroides fragilis in BHIS medium. Conditions: Bacteroides fragilis culture. Format: ADME, organism-based.
The nature of series [2]: Half-life measured on Escherichia coli SR58 in BHI medium; value ranges from 1-3. Format: ADME, organism-based. Conditions: Escherichia coli SR58 culture.
Series [3] is described as follows: Half-life measured in 0.1 M KPO4 buffer at PH 7. Format: ADME. Conditions: 0.1 M potassium phosphate buffer. The gist of the method:
(§1)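 Decay followed as loss of UV absorbance at each compound's absorbance maximum in 0.1 M potassium phosphate, pH 7.0, 0.05–1.0 mM compound. Decay first order; half-life taken as time to 50% absorbance loss, from linear regression, given as mean ± standard deviation.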

The test system of series [4] is Bacteroides fragilis. Kind of series: Minimum inhibitory concentration measured against Bacteroides fragilis strain. Format: functional. The procedure, abridged: (§2)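 Compounds serially diluted 2-fold in BHIS medium containing 5% Me2SO. Each well inoculated with bacteria from a stationary-phase culture, suspension at 10^7 cfu/mL. Incubated anaerobically at 37 °C in Gaspak jars; growth read after 17 h.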

Series [5] deals with Escherichia coli. Kind of series: Minimum inhibitory concentration measured against Escherichia coli AB1157 strain (Uvr+ Rec+). Type of series: functional. The gist of the method: as §2
Series [6] has as its system Escherichia coli. Put plainly: Minimum inhibitory concentration measured against Escherichia coli SR58 strain (RecA- UvrB-). Format: functional. The gist of the method:
as §2

Series [7] deals with Escherichia coli. Put plainly: Minimum inhibitory concentration measured against Escherichia coli EE349 strain (UvrB- Rec+). Type of series: functional. The procedure, abridged:
as §2

The subject of series [8] is Clostridium perfringens. Put plainly: Minimum inhibitory concentration measured against Clostridium perfringens strain. Type of series: functional. The gist of the method: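 Twofold serial dilutions in BHIS medium with 5% Me2SO; each well inoculated with stationary-phase bacterial suspension (10^7 cfu/mL). Plates incubated anaerobically at 37 °C in Gaspak jars; growth scored after 17 h.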

Series [9] deals with Escherichia coli. Put plainly: Minimum inhibitory concentration measured against Escherichia coli AB1885 strain (UvrB- Rec+). Format: functional. The gist of the method: as §2
Series [10] has as its system Escherichia coli. Kind of series: Minimum inhibitory concentration measured against Escherichia coli EE128 strain (Uvr+ RecA-). Format: functional. The procedure, abridged: as §2
Series [11] in a line: Half-life measured on Escherichia coli SR58 in BHI medium; value ranges from 3-4. Format: ADME, organism-based. Conditions: Escherichia coli SR58 culture.
The nature of series [12]: Half-life measured in BHI spent medium. Type of series: ADME. The gist of the method:
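Spent BHI medium prepared by removing E. coli by centrifugation and filtration after maximal logarithmic growth. Compound at 0.05–1.0 mM; UV absorbance at its maximum followed. First-order half-life (time to 50% absorbance loss) from linear regression, mean ± standard deviation.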

Series [13] can be described thus: Half-life measured on Escherichia coli SR58 in BHI medium; value ranges from 4-6. Type of series: ADME, organism-based. Conditions: Escherichia coli SR58 culture.
A short description of series [14]: Half-life measured in 0.1 M KPO4 buffer atPH 7. Format: ADME. The settings on record: 0.1 M potassium phosphate buffer, pH 7. The gist of the method:
as §1

Converted amounts (≈) assume the structure as drawn.

In the case of `O=Nc1[nH]cnc1-c1ccccc1`, the half-life is below 2 min in [1], 1 min in series [2] and 330 min in series [3].
Turning to `Cn1cnc(-c2ccccc2)c1[N+](=O)[O-]`, the MIC in series [4] is below 2 µM; in series [5], above 500 µM; in [6], 8 µM (≈ 1.63 µg/mL); in series [7], 100 µM (≈ 20.3 µg/mL); in [8], 15 µM (≈ 3.05 µg/mL); in series [9], above 500 µM. The compound further showed an MIC in series [10] of 30 µM (≈ 6.1 µg/mL).
`Cn1cnc(-c2ccccc2)c1N=O`: the half-life is below 2 min in series [1], 3 min in series [11], 40 min in series [12] and 540 min in series [3].
Take `Cn1cnc(N=O)c1-c1ccccc1`: the half-life in series [1] was below 2 min; in series [13], 4 min; in series [14], above 600 min; in [12], 160 min.
In the case of `Cn1cnc([N+](=O)[O-])c1-c1ccccc1`, the MIC was 500 µM (≈ 102 µg/mL) in series [4]; above 500 µM in series [5]; 500 µM (≈ 102 µg/mL) in series [6]; at least 500 µM in series [7]; above 500 µM in series [8]; above 500 µM in series [9]. This compound also returned an MIC in series [10] above 500 µM.
`O=[N+]([O-])c1[nH]cnc1-c1ccccc1`: the minimal inhibitory concentration (MIC) in series [4] is 30 µM (≈ 5.68 µg/mL); in [5], above 500 µM; in series [6] it was 130 µM (≈ 24.6 µg/mL); in series [8] it was 250 µM (≈ 47.3 µg/mL); in series [9] it was above 500 µM.
Turning to `Cc1ncc([N+](=O)[O-])n1CCO` [METRONIDAZOLE], the MIC is 6 µM (≈ 1.03 µg/mL) in series [4]; above 500 µM in [5]; 100 µM (≈ 17.1 µg/mL) in [6]; above 600 µM in series [7]; 13 µM (≈ 2.23 µg/mL) in series [8]; above 500 µM in series [9]. In addition, in [10], the MIC was found to be 600 µM (≈ 103 µg/mL).
